The results in this text go back to ChEMBL document CHEMBL1155209, “Synthesis and in vitro study of 14-aryl-14H-dibenzo[a.j]xanthenes as cytotoxic agents” (Bioorg Med Chem Lett, 2009).

Holding throughout (format): functional, cell-based
The test system of one test is A549. Nature of the test: Cytotoxicity against human A549 cells […] by SRB assay. (In general: Sulforhodamine B stains cellular protein and so reports cell mass.)
The test system of a further test is PC-3. In words: Cytotoxicity against human PC3 cells […] by SRB assay. The following applies: PC-3, 48 h, in the assay text read “48 hrs” for “72 hrs”. In short, it runs like this:
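Human cancer lines from NCI grown in RPMI-1640 (2 mM glutamine, pH 7.4, 10% fetal calf serum, streptomycin/penicillin) at 37 °C, 5% CO2. Cells trypsinized at subconfluence, >98% viable by trypan blue, seeded and grown 24 h, then given test material for 48 h. TCA fixation at 4 °C 1 h, SRB staining, dye dissolved in Tris-HCl pH 10.4, OD 540 nm. Growth inhibition relative to untreated control after blank subtraction.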

Test [1] in a line: Cytotoxicity against human 502713 cells […] by SRB assay.
Another test relates to SW-620. Nature of the test: Cytotoxicity against human SW620 cells […] by SRB assay.
The subject of another test is COLO 205. In words: Cytotoxicity against human COLO205 cells […] by SRB assay.
The subject of the next test is SK-N-SH. In words: Cytotoxicity against human SK-N-SH cells […] by SRB assay.

Regarding `OCC(O)COc1ccc(C2c3c(ccc4ccccc34)Oc3ccc4ccccc4c32)cc1` (stereo unspecified), the IC50 (as a rule, the point on the concentration scale where inhibition reaches its midpoint) with A549 stood at 128 µM; with PC-3, 63.9 µM; in test [1] it was 41.3 µM; with SW-620, 49.1 µM; in the test with COLO 205, 37.9 µM; in the test on SK-N-SH, 44 µM.
For the compound `COc1cc(C2c3c(ccc4ccccc34)Oc3ccc4ccccc4c32)ccc1O`, the IC50 was 74.3 µM in the test with A549; 61.1 µM in the test with PC-3; 45.4 µM in test [1]; 54.4 µM in the test on SW-620; 41.9 µM in the test with COLO 205; 44.3 µM in the test with SK-N-SH.
In the case of `O=[N+]([O-])c1ccccc1C1c2c(ccc3ccccc23)Oc2ccc3ccccc3c21`, the IC50 in the test with PC-3 worked out at 82 µM; in test [1], 50 µM; with SW-620, 63.2 µM; in the test on SK-N-SH, 55 µM.
